This is a sample that favours compounds with a hit; in the whole collection about 2.9% have one here.
NS3 helicase inh = inhibitors of Hepatitis C virus NS3 helicase. AID 1800. NS3 helicase DNA unwinding, Cy5 molecular beacon fluorescence. inhibition, % at 10.9 µM. 0.56% of 290,000 active;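 active = inhibition above the mean of all tested compounds plus 3 SD, set per campaign, cut at about 35% in these data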;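 note: 0% = DMSO wells and 100% = thioflavine S control wells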
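Assay system – hepatitis C virus NS3 helicase domain fragment enzyme · Buffer or medium – MOPS pH 6.5, MgCl2, DTT, Tween20, BSA · Reagent – Cy5/quencher beacon DNA duplex and ATP to start · Compound – single 10.9 µM dose · Timing – 1 h at 25 °C · Technique – Cy5 beacon fluorescence read at start and 1 h · Measure – % inhibition of unwinding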
ABHD5 PLIN5 PPI = blocks binding of human ABHD5 to perilipin-5; Q00G26+Q8WTS1; Split G. princeps luciferase complementation, luminescence, 4 h; inhibition, % at 4 µM; 0.78% of 360,000 active; AID 602281;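 active = inhibition above the mean inhibition across every tested compound plus 3 SD, cut at about 22% in these data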;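 note: 0% = DMSO only wells and the 100% control is not disclosed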
PRMT1 inh = PRMT1 (human) inhibition, primary screen | Q99873 | recombinant PRMT1, activity-based probe fluorescence polarization | inhibition, % at 2.79 µM | 1.3% of 370,000 active | AID 652257;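 active = inhibition above about 21% made by adding two undisclosed values, limit read from the data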
Target sequence (Q99873 whole entry, looked up): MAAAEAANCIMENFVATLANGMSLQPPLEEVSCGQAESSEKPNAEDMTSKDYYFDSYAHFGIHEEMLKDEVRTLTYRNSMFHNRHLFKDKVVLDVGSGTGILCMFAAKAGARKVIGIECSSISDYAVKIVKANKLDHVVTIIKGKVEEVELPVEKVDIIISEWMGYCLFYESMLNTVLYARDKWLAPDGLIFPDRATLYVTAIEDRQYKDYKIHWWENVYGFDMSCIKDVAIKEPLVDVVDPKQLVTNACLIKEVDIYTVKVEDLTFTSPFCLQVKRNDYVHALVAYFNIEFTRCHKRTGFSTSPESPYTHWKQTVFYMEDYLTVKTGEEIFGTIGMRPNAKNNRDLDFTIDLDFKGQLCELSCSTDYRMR
A3A deaminase = inhibitors of human APOBEC3A DNA deaminase; 0.41% of 330,000 active; recombinant A3A, FAM/TAMRA ssDNA deamination fluorescence; inhibition, % at 20 µM; P31941;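 active = at least 40% inhibition at 20 µM here, with at most 30% in a related deaminase screen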;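 note: plate controls were A3A with DMSO for no effect and wells lacking A3A enzyme for full effect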
Target sequence (P31941 whole entry, looked up): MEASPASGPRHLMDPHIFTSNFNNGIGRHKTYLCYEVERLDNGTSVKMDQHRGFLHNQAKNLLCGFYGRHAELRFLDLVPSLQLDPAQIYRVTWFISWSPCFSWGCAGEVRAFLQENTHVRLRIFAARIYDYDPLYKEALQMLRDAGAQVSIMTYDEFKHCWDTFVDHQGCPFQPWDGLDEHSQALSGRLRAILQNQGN
core dimer inh = blocks dimerization of HCV core protein | inhibition, % at 5 µM | AID 1899 | TR-FRET GST/Flag-core106 dimerization, 1536-well | 0.33% of 300,000 active;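 active = inhibition above the mean of all tested compounds plus 3 SD, set per screening campaign, cut at about 45% in these data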
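System – GST-tagged and Flag-tagged HCV core protein residues 1-106 · Repeats – one well for each compound · Technique – TR-FRET 671 and 617 nm emission · Doses – one concentration, 5 µM, in 0.5% DMSO · Times – 4 h, 22.5 °C incubation · Also added – Eu donor and XL665 acceptor anti-tag antibodies · Measure – percent inhibition of core106 dimerization signal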
A3G deaminase = APOBEC3G (human) deaminase inhibition | Q9HC16 | recombinant A3G, ssDNA deamination FAM/TAMRA fluorescence | inhibition, % at 20 µM | AID 493012 | 0.28% of 330,000 active;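 active = inhibition of at least 40% at 20 µM, with no more than 30% in the related APOBEC3A deaminase screen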;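 note: plate controls were DMSO wells with A3G for no effect and wells lacking A3G enzyme for full effect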
NS3 hel confirm = HCV NS3 helicase inhibition, confirmation assay; shares compounds with NS3 helicase inh; NS3 helicase DNA unwinding, Cy5 molecular beacon fluorescence; inhibition, % at 10.9 µM; 31% of 1,600 active;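 active = inhibition above the mean of all tested compounds plus 3 SD, cutoff set per campaign, cut at about 36% in these data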
DNA FID counter = intercalator displacement, NS3 helicase counter-screen; shares compounds with NS3 helicase inh; DNA fluorescent intercalator displacement, fluorescence; inhibition, % at 7.9 µM; 4% of 1,600 active; AID 1945; in the data active = inhibition above about 37%;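 note: 0% = vehicle and 100% = reference compound; higher means more displacement of ethidium bromide from the DNA hairpin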
FID counter DR = counter-screen for HCV NS3 helicase inhibitors: DNA intercalator displacement dose response | IC50, µM | shares compounds with NS3 helicase inh | AID 2172 | fluorescent intercalator displacement from DNA, fluorescence | 120 tested, under 10 active
A3A conf = APOBEC3A (human) deaminase inhibition, confirmed; recombinant A3A, ssDNA deaminase UDG fluorescence assay; shares compounds with A3A deaminase; 63% of 1,400 active; inhibition, % at 20 µM;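 active = inhibition reaching a set limit, 80% of the first screen's cutoff, at 20 µM in any replicate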;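 note: plate controls were DMSO wells with A3A for no effect and wells lacking A3A enzyme for full effect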
UDG ctr A3A = inhibits UDG, flagging false APOBEC3A inhibitors | UDG counterscreen, FAM/TAMRA uracil oligo fluorescence | inhibition, % at 20 µM | shares compounds with A3A deaminase | AID 504714 | 1,000 tested, under 10 active
APOBEC3G confirm = confirmation of human APOBEC3G DNA deaminase inhibitors; shares compounds with A3G deaminase; recombinant A3G ssDNA deaminase, UDG/FAM-TAMRA fluorescence; inhibition, % at 20 µM; 72% of 890 active;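 active = inhibition reaching a set limit in any replicate at 20 µM, the limit being 80% of the first screen's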
UDG A3G counter = inhibits E. coli UDG, flagging false APOBEC3G inhibitors. inhibition, % at 20 µM. UDG counterscreen, FAM/TAMRA oligo fluorescence. 710 tested, under 10 active. shares compounds with A3G deaminase;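 active = compounds giving 40% or more inhibition at 20 µM in any one of the three replicates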;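 note: plate controls were DMSO wells with UDG and oligo for no effect and DMSO wells lacking both for full effect; inhibitors lower the FAM signal released by uracil excision and alkaline cleavage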
An asterisk follows results filed as active; / = no result given. Unless noted, the rule behind the calls is not given here.

SMILES	NS3 helicase inh	ABHD5 PLIN5 PPI	PRMT1 inh	A3A deaminase	core dimer inh	A3G deaminase	NS3 hel confirm	DNA FID counter	others
Cc1cccnc1C(NC(=O)C1CCN(CCCc2ccccc2)CC1)c1ccc(F)cc1 (stereo not drawn)	/	3	-1	/	/	/	/	/
Cc1nn(-c2ccccc2)c2nc(-c3ccco3)cc(C(=O)O)c12	42*	3	16	67*	14	21	67*	-9	A3A conf=48*;UDG ctr A3A=-1
Cc1c(C(=O)OC(C)C(C)C[N+](C)(C)C)oc2ccccc12 (stereo not drawn)	3	0	-1	83*	7	24	/	/	A3A conf=81*;UDG ctr A3A=-3
Cc1ccc(C=NNc2nc3c([nH]2)c(=O)n(C)c(=O)n3C)cc1	/	0	-4	/	/	/	/	/
Cc1c(CC(=O)NCC(=O)O)c(=O)oc2cc3occ(-c4ccccc4)c3cc12	38*	3	12	0	3	-4	51*	-29
CCCOc1ccc(/C=c2\sc3nc(-c4ccco4)nn3c2=O)cc1OCC	42*	-2	16	74*	10	21	-12	-2	A3A conf=30*;UDG ctr A3A=-3
O=C(OCC(=O)N1CCC(Cc2ccccc2)CC1)c1ccc(O)cc1	/	2	-4	/	/	/	/	/
O=C(N/N=C\c1ccc(-c2ccc([N+](=O)[O-])cc2)o1)c1ccc2c(c1)OCO2	-3	3	1	2	4	-2	/	/
COC(=O)[C@]12C[C@H](CC(=O)N3CCCC3)C(=O)N(Cc3ccccc3)C1=C[C@H](C1CCCC1)O[C@@H]2C	/	/	-3	/	/	/	/	/
C[n+]1ccc(/C=C/c2ccc(Br)cc2)cc1	10	8	2	51*	-4	22	/	/	A3A conf=82*;UDG ctr A3A=-34
O=C(C[n+]1cccc(/C=N/O)c1)NC(=O)Nc1ccccc1	/	3	-8	/	/	/	/	/
CCCn1c(=NC(C)=O)c(C#N)cc2c(=O)n3cccc(C)c3nc21	3	/	/	/	/	/	/	/
Cc1cc(C=O)c(C)n1-c1cc(C(=O)O)cc(C(=O)O)c1	24	5	6	64*	-25	21	/	/	A3A conf=64*;UDG ctr A3A=2
CC(=O)N(Cc1ccccc1)c1nccs1	/	/	-2	/	/	/	/	/
CCOC(=O)C1=C(c2ccccc2)N=c2s/c(=C\c3ccco3)c(=O)n2C1c1cccs1 (stereo not drawn)	48*	-8	23*	42*	69*	13	24	-2	A3A conf=19*;UDG ctr A3A=-3
O=C(O)CCN1C(=O)/C(=C2\C(=O)N(Cc3ccccc3Cl)c3ccccc32)SC1=S	44*	-16	0	-1	/	-1	91*	4	FID counter DR=>79
Cc1cc(F)ccc1S(=O)(=O)Nc1ncnc2sc3c(c12)CCC3	39*	-16	4	-1	5	51*	14	-12	APOBEC3G confirm=-4;UDG A3G counter=2
Cc1cnc(CNC(=O)C2(C)CCCN2CC(C)C)cn1 (stereo not drawn)	/	-3	-2	/	/	/	/	/
COc1ccccc1N1C(=O)C2C3C=CC(CC3)C2C1=O (stereo not drawn)	-3	-3	0	-1	0	0	/	/
COc1ccc(OC)c(NC(=O)Nc2nnc(N3CCCCC3C)s2)c1 (stereo not drawn)	39*	2	-1	4	-2	-1	-7	-13
CCN(CC)c1ccc2nc3ccccc3[n+](CC)c2c1	57*	6	/	79*	-378	23	99*	51*	A3A conf=82*;UDG ctr A3A=3
CCc1nc(-c2ccc(-c3ccc(OC)cc3)nc2OC)no1	-12	4	-1	1	-1	-2	/	/
O=C(NCc1cccnc1)c1ccc(Cl)c(S(=O)(=O)Nc2ccccc2C(=O)NCc2cccnc2)c1	-1	1	6	-1	-4	-2	/	/
CC(C)c1ccc(SCc2noc(C(=O)NCC3CCCO3)c2C(=O)O)cc1 (stereo not drawn)	41*	4	0	3	-7	10	36	-19
CC1CCCCC1NC(=O)COC(=O)c1c2c(nc3ccccc13)/C(=C/c1ccco1)CC2 (stereo not drawn)	47*	2	16	/	97*	/	97*	1	FID counter DR=>79
SMILES	NS3 helicase inh	ABHD5 PLIN5 PPI	PRMT1 inh	A3A deaminase	core dimer inh	A3G deaminase	NS3 hel confirm	DNA FID counter	others
COc1ccc(/C=C/C(O)=C2/C(=O)N(C)C3(C)CC2c2ccccc2O3)cc1 (stereo not drawn)	-6	7	-1	-1	7	-1	/	/
Cc1ccc(/C=C/C(=O)Nc2ncc(C)s2)o1	50*	11	16	24	-4	1	-9	8
CCN(CC)CCNc1nc(-c2ccco2)c2c(c1C#N)CC(C)(C)OC2	-4	2	2	4	3	-1	/	/
O=S(=O)(Nc1nc2ccccc2nc1NCc1ccco1)c1ccc(Cl)cc1	29	10	10	-3	20	-4	/	/
CC(C)c1cc(Cn2c3ccccc3c(=O)n2C(C)Cn2cc(CCCC#N)nn2)on1 (stereo not drawn)	/	9	6	/	/	/	/	/
CCn1c(C)[n+](CCOCC[n+]2c(C)n(CC)c3cc(Cl)c(Cl)cc32)c2cc(Cl)c(Cl)cc21	-5	1	-1	78*	-4	29	/	/	A3A conf=88*;UDG ctr A3A=-2
CC(/C=N/n1c(-c2ccco2)n[nH]c1=S)=C\c1ccco1	51*	2	11	17	1	62*	-2	9	APOBEC3G confirm=58*;UDG A3G counter=-3
CCC1N=C(SC)NC(C)=C1C(=O)c1ccccc1 (stereo not drawn)	9	4	8	48*	2	19	/	/	A3A conf=35*;UDG ctr A3A=-3

High-throughput results deposited in PubChem by several laboratories.
